Sampled rows, rich in hits. Any-hit rate of the full collection: about 2.6%.
MC4R antagonist: antagonists of human melanocortin 4 receptor (MC4R) | 360,000 compounds, 0.48% hits | AID 540295 | P32245 | MC4R-expressing cells, MTII-stimulated cAMP, LANCE TR-FRET | inhibition, % at 6.5 µM;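 active means inhibition above its plate's cutoff, the mean of tested wells on that plate plus 3 SD, cut at about 29% in these data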;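 further: 0% = Melanotan II alone and 100% = Melanotan II plus saturating MCL0020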
Target sequence (P32245 whole entry, looked up): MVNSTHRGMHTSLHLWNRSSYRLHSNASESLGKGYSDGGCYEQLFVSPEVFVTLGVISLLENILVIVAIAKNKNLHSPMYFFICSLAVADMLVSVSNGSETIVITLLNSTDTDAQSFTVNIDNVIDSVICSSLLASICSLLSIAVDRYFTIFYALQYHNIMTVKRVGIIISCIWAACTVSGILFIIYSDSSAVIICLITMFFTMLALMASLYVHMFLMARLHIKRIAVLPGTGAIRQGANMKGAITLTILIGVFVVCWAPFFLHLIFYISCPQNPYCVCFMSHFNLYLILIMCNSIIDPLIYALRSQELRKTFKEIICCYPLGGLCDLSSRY
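Material – human MC4R-expressing U2OS cells · Repeats – no replicates · Detection – TR-FRET with Eu-cAMP and labeled anti-cAMP, 671 nm · Times – compound 30 min, challenge 1 h, detection 1 h · Compound – single nominal compound dose of 6.5 µM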
MC4R barr agon: agonists of human melanocortin 4 receptor (MC4R) beta-arrestin. P32245. U2OS MC4R beta-arrestin complementation, luminescence; percent of melanotan II response, DMSO zero. activation, % at 8.9 µM. 360,000 compounds, 0.98% hits;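 active means activation above a per-plate cutoff, the mean activation of sample wells on that plate plus 3 SD, cut at about 8% in these data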
Exocytosis inh: blocks lytic granule exocytosis; TALL-104 LAMP-1 surface exposure, flow cytometry; cells stimulated with thapsigargin and PMA; inhibition, % at 10 µM; 360,000 compounds, 0.66% hits; AID 651702;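 active means inhibition above about 55%, limit read from the data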
EP2 antag: EP2 receptor (human) inhibition | C6 glioma cells expressing human EP2, cAMP TR-FRET; cells stimulated with saturating PGE2 | inhibition, % at 25 µM | P43116 | AID 1422 | 260,000 compounds, 0.52% hits;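 active means percent inhibition above 40 after rounding to a whole number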;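 further: rat C6 glioma host cells with rolipram phosphodiesterase inhibitor present; the protocol text gives 20 µM as final concentration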
Target sequence (P43116 whole entry, looked up): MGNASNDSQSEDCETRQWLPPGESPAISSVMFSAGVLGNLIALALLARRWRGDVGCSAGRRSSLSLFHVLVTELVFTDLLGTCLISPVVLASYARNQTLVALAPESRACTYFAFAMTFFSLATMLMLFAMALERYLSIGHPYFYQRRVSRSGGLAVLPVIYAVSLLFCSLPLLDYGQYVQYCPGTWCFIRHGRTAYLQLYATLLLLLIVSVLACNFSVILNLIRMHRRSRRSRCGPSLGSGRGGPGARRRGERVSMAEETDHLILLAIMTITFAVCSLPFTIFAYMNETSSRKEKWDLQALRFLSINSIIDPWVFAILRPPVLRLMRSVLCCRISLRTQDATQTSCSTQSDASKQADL
EP2 mod: EP2 receptor (human) modulation | induction, % at 25 µM | 260,000 compounds, 0.83% hits | EP2-expressing cells, cAMP HTRF FRET, PGE2 co-stimulation | P43116;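 active means compounds whose cAMP rise, as percent of the full-agonist control response, exceeds 60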;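 further: rat C6 glioma line stably carrying human EP2 under a CMV promoter; the protocol text gives 20 µM as final concentration; 100% = response of wells given 1 µM PGE2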
T cell modulator: modulates CD8 T cell binding to vesicles; 2C CD8+ T cell-vesicle binding, flow cytometry; active compounds read low; AID 2052; response (vesicle binding), % at 7 µM; 330,000 compounds, 0.068% hits;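 active means response, share of CD8 T cells binding vesicles, and their 90th percentile fluorescence all below set limits, cut at about 80% in these data, passing the limit was not always enough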;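 further: values below 100% mean blocked vesicle binding to the CD8+ T cells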
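Benchmarks: naked versus QL9-loaded vesicles / Assay system: purified 2C TCR transgenic mouse naive CD8+ T cells / Technique: high-throughput flow cytometry with anti-B7-1 and anti-CD8 staining / Timing: Cell–vesicle co-incubation 1.5 h at 37 °C, staining 20 min on ice / Read-out: percent CD8+ FL2 mean versus row control / Probe or stimulus: QL9-loaded Drosophila micro-vesicles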
* = called active by the depositor; . = not tested or not shown; ! = not active in a repeat.

SMILES | MC4R antagonist | MC4R barr agon | Exocytosis inh | EP2 antag | EP2 mod | T cell modulator
Cc1cccc(-c2n[nH]c(=S)o2)c1 | . | . | . | 41.2* | 35.6 | .
CCNc1ccc(S(=O)(=O)C(F)(F)F)cc1NC(=O)C12CCC(CC1)C2 | 18.3 | 1.9 | 0.2 | 76.0* | -4.0 | 345.9
CC(=O)Nc1ccc(N/C=C(\C=O)c2nc3ccccc3o2)cc1 | -5.8 | 3.4 | -1.0 | -0.1 | -18.9 | 257.0
O=C(C[C@H]1C[C@H]2c3cc(NC(=O)CC4CC4)ccc3O[C@H]2[C@H](CO)O1)NCc1ccccc1F | 8.9 | -1.3 | -1.8 | . | . | .
Cc1cc(C)c(NC(=O)/C(=C/c2ccccc2)c2ccccc2)c(C)c1 | 7.7 | -1.4 | -0.5 | 2.8 | 61.9* | 215.0
CN(C)Cc1cc(C(C)(C)C)ccc1-c1ccc(C(C)(C)C)cc1CN(C)C | . | . | . | 50.4* | 7.0 | .
Cc1ccc(Cl)cc1-n1c(SCC(=O)NCCC2=CCCCC2)nc2n[nH]c(C)c2c1=N | 11.2 | 1.4 | 1.6 | . | . | 770.5
CN(C)Cc1c(-c2ccc(Cl)cc2)nc2ccccn12 | 0.3 | -3.8 | -2.5 | 11.0 | -17.9 | 211.2
C[n+]1c2n(c3ccccc31)N=C(c1cc(C(C)(C)C)c(O)c(C(C)(C)C)c1)CS2 | -6.3 | -1.6 | 57.6* | 8.4 | 0.7 | 139.4
COc1cc(NC(=O)c2cccc([N+](=O)[O-])c2)ccc1NC(=O)c1cc2ccccc2o1 | -1.1 | 2.0 | -10.8 | . | . | 194.0
COc1cc2c(cc1NC(=O)CSc1nnnn1-c1ccccc1)oc1ccccc12 | 10.2 | 36.9* | -1.7 | 4.9 | -10.0 | 185.5
CCn1nnnc1SCC(=O)Nc1nc(-c2cccs2)cs1 | 0.7 | -0.2 | -1.0 | 8.0 | -8.8 | 369.5
O=c1c2c3c(sc2[nH]c(=S)n1Cc1ccco1)CCC3 | 9.9 | -2.6 | -0.6 | 40.1* | 43.8 | 143.1
Cc1cccc(C(=O)NCCNC(=O)c2cccnc2)c1 | 0.1 | 1.3 | -11.4 | . | . | 243.8
COc1ccc(-c2csc(/C(C#N)=C\c3ccc(O)c([N+](=O)[O-])c3)n2)cc1OC | 6.9 | -1.4 | 93.0* | 7.0 | -27.5 | 111.7
CC12CC(NC(=O)N1c1cccc(C(=O)NCc3ccc4c(c3)OCO4)c1)c1cc(Cl)ccc1O2 (configuration not stated) | 23.1 | -2.6 | -0.7 | 20.4 | 8.9 | 201.8
COc1ccc(C(=O)/C=C/C(=O)N(CC(=O)NC2CCCCC2)CC2CCCO2)c(O)c1 (configuration not stated) | 15.1 | -5.0 | 34.3 | 12.2 | -49.7 | 304.7
Nc1nc2c(c(=O)[nH]1)N[C@H](CCNc1ccc(C(=O)O)cc1)CN2 | . | . | . | 48.6* | 29.2 | .
CC1=C(C(=O)N(C(C)C)C(C)C)CC(CC(=O)NCCN2CCOCC2)C(=O)N1Cc1ccccc1 (configuration not stated) | 15.6 | 1.5 | -0.9 | . | . | .
O=C(Cc1ccccc1)N[C@@H](Cc1ccccc1)C(=O)O | -1.3 | -1.7 | 26.4 | 8.2 | 12.9 | .
COC(=O)c1scc(C)c1N/N=C(\C)c1ccc(F)cc1 | -1.7 | 3.4 | -0.5 | 3.7 | 60.6* | 860.6
O=C(COc1ccc2ccccc2c1)NNC(=O)Cc1ccccc1 | 10.8 | -1.0 | 5.5 | 63.1* | -27.9 | 374.6
Cc1ccc2nc(N(CCCN(C)C)C(=O)COc3ccc(Cl)cc3)sc2c1 | -5.2 | 8.8* | 9.9 | 6.3 | -72.4 | 87.6
CC(C)OC(=O)CSc1nc(C(C)C)nc2ccccc12 | 3.6 | 0.3 | -8.8 | 15.4 | 47.6 | 310.0
CC(=O)Nc1cccc(-c2cc(NC(C)=O)c3ncc(-c4cccc(C(F)(F)F)c4)n3c2)c1 | 10.9 | 4.0 | 17.2 | . | . | .
SMILES | MC4R antagonist | MC4R barr agon | Exocytosis inh | EP2 antag | EP2 mod | T cell modulator
Cc1ccc(-n2nc3c(N4CCC(C(=O)NCc5ccccc5C)CC4)nnc(C)c3c2C)cc1 | 9.6 | 9.6* | 30.7 | . | . | 395.5
O=C1/C(=C/c2ccncc2)SC(=S)N1Nc1ccccc1 | -4.9 | -2.5 | 61.1* | 64.1* | -36.9 | 525.1
CN(C(=O)c1cccs1)c1nc(-c2ccc(Cl)cc2)cs1 | . | . | . | 18.4 | -3.7 | .
COc1ccc(-c2csc(/C(C#N)=C\c3ccc(OC)c([N+](=O)[O-])c3)n2)cc1 | -0.4 | -2.8 | 3.1 | 7.4 | -8.2 | 455.7
CC(C)c1nnc(NC(=O)c2nc(S(=O)(=O)Cc3ccccc3F)ncc2Cl)s1 | . | . | . | . | . | 201.8
O=C(COC(=O)c1ccco1)NNC(=O)c1ccc(Cl)cc1 | 9.7 | -3.5 | 2.5 | . | . | 221.6
CCC(c1nnnn1C(C)(C)C)N(Cc1ccccc1)Cc1cc2cc(OC)ccc2[nH]c1=O (configuration not stated) | . | . | . | 11.8 | 68.5* | .
C#CCSc1nc2sc3c(c2c(=O)n1C)CCC3 | -4.0 | 9.1* | -10.3 | . | . | 79.8
CCN1CCN(S(=O)(=O)c2ccc3c(c2)NC(=O)CS3)CC1 | 12.8 | 1.6 | -1.1 | . | . | 905.8
COCCNC(=S)N(Cc1cc2cc3c(cc2[nH]c1=O)OCCO3)C1CCCCC1 | . | . | . | 10.5 | 1.4 | .
COc1ccc(/C=N/Nc2cc(C)nc3ccccc23)cc1 | 0.6 | 1.7 | 60.3* | . | . | 352.7
COCCCNC(=S)Nc1cc2oc3ccccc3c2cc1OC | -1.0 | -0.3 | -4.9 | . | . | 305.7
CCOc1ccc(C(=O)Nc2nc(C)c(C(=O)OC)s2)cc1 | 11.4 | 8.3* | -1.0 | 8.6 | -10.2 | 258.4
Brc1nc(Br)n(Cc2ccccc2)n1 | -5.1 | -4.4 | 4.9 | 4.1 | 24.6 | 270.8
O=C(COC(=O)c1cccc(S(=O)(=O)N2CCCC2)c1)Nc1cccc(Br)c1 | 6.3 | 0.2 | -4.2 | . | . | .
CSc1c(-c2ccccc2)nc2ccc(Cl)cc2c1C(=O)O | 3.6 | -1.0 | -4.3 | 7.9 | 4.6 | 100.1
Cc1nn(-c2ccccc2)c(Cl)c1C(=O)OCC(=O)N(C)c1c(N)n(Cc2ccccc2)c(=O)[nH]c1=O | 27.5 | -2.1 | 6.9 | . | . | 290.4
COc1cc(N=c2ssnc2Cl)cc(OC)c1 | 15.2 | 0.7 | -1.1 | 94.8* | -5.9 | 919.8
Cc1ccccc1S(=O)(=O)Nc1nc2ccccc2nc1N1CCOCC1 | 6.3 | -2.1 | -0.7 | 39.8* | -19.9 | 153.8
Nc1nc(SCC(=O)C2CCC(Br)CC2)c2[nH]cnc2n1 (configuration not stated) | . | . | . | 48.9* | -32.7 | .
C[C@H]1CCC/C=C\[C@@H]2C[C@H](OC(=O)CN(C)C)C[C@H]2[C@@H](O)/C=C\C(=O)O1 | . | . | . | 46.5* | -1.3 | .
COc1ccc2c(c1OC)C(=O)O[C@@H]2[C@H]1c2c(cc3c(c2OC)OCO3)CCN1C | 2.3 | -1.3 | -0.1 | 10.2 | 61.3*! | 338.5
CCCCCN=Cc1c(C)[nH]n(-c2nc3ccccc3s2)c1=O | 5.1 | -1.4 | 3.8 | 19.1 | -38.7 | 851.1
O=C(CSc1ccccn1)c1ccc(F)cc1 | 2.7 | -2.6 | 1.5 | 5.8 | 16.8 | 506.2

Screening results from PubChem BioAssay.
